PostGolgi ctrl: growth of the yeast control strain, post-Golgi counter-screen | efflux-deficient yeast background strain, growth absorbance A615, 16 h | inhibition, % at 10 µM | actives 5% (n = 98,000) | AID 738
tolC growth inh: growth inhibitors of E. coli BW25113 tolC mutant; growth inhibition, % at 10 µM (by protocol); OD615; actives 2.2% (n = 65,000); AID 573;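 active = growth inhibition at or above a cutoff equal to the mean over every tested compound plus 3 SD, cut at about 60% in these data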;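 also: growth measured after 20 h incubation at 37 °C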
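Test system: E. coli BW25113 ΔtolC::kan bacteria; incubation: 37 °C, 20 h exposure; medium: LB broth supplemented with 50 µg/mL kanamycin; read-out basis: percent growth inhibition; signal: A615 absorbance measurement; compound: 10 µM final, single dose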
Ecoli WT expand: E. coli BW25113 growth inhibition, expanded screen; actives 0.15% (n = 98,000); AID 710; OD600 absorbance; growth inhibition, % at 100 µM;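 active = growth inhibition above about 50% at one test dose, limit read from the data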;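 also: growth measured after 20 h incubation at 37 °C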
PLAP activator: activates human placental alkaline phosphatase. P05187. purified PLAP enzyme, luminescent substrate read-out; hits give high values. activation fold at 20 µM. actives 1.2% (n = 96,000). AID 696; in the data active = activation fold above about 2
Target sequence (P05187 whole entry, looked up): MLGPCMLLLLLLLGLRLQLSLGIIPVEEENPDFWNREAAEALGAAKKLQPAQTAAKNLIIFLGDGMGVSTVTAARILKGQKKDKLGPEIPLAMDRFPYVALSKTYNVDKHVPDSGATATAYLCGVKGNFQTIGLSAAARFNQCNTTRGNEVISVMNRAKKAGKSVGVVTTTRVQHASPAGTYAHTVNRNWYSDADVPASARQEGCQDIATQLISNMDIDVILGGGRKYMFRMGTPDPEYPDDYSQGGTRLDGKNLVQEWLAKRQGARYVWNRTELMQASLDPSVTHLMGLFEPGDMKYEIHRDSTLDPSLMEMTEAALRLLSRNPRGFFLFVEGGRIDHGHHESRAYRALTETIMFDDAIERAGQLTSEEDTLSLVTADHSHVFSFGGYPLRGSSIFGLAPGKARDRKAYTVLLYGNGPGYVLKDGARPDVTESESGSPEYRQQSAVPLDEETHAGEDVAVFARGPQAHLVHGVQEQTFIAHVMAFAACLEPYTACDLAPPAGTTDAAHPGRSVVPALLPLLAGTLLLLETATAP
PostGolgi yeast: growth inhibition of a yeast mutant, post-Golgi transport screen; post-Golgi transport phenotypic cell assay; inhibition, % at 10 µM; actives 0.9% (n = 98,000); AID 739;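 also: yeast cells grown in 1536-well plates; yeast grown about 18 h at 30C before absorbance read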
Large screens that a line does not name were inactive. Most compounds without a hit are left out; they make up all but 7.2% or so of the library. Rule as the data show it, unless noted: active = inhibition above about 30%; inactive = the rest.

COC(=O)CSc1nnc(C)n1-c1cccc(C#N)c1	none
CCOC(=O)c1ccc(N=c2sc(C(=O)OC)cc(=O)n2C2CC2)cc1	PostGolgi ctrl 32.5 (no result: PLAP activator)
CNC(=O)CSc1nc(N)c2c3c(sc2n1)CCC3	none (no result: tolC growth inh)
OCCN1CCOCCN(CCO)CCOCC1	PLAP activator 2
CCOC(=O)CSc1nc(N)c(C#N)c(CC(C)C)c1C#N	PostGolgi ctrl 40
COc1ccc(C)cc1NC(=O)C(=O)NCc1ccncc1	none (no result: tolC growth inh)
CN1CCCC1CCNC1C2CC3CC(C2)CC1C3 (stereo not drawn)	none (no result: tolC growth inh)
CCOC(=O)C1CCN(Cc2cnc(Oc3ccc(C(C)(C)C)cc3)s2)CC1	none (no result: tolC growth inh)
O=C1CC(C(=O)Nc2ccccc2)N=C(N2CCCCC2)N1 (stereo not drawn)	PostGolgi ctrl 30.8
c1ccc(-c2ccc(OCCOCCn3cncn3)cc2)cc1	PostGolgi ctrl 44.3
Cc1cc(NC(=O)CN2CCCCC2C)no1 (stereo not drawn)	none (no result: tolC growth inh)
O=[N+]([O-])c1cc(C(F)(F)F)ccc1N/N=C/c1cc2ccccc2nc1Cl	PostGolgi yeast 44.1 (no result: tolC growth inh)
Cc1cccc2c1NC(=O)/C2=C\C(=O)c1cccs1	PostGolgi ctrl 52 (no result: tolC growth inh)
CN(c1ccc(C(=O)NC2CC2)cc1)S(=O)(=O)c1ccccc1	none
CCCCCOC(=O)c1ccc(NC(=O)c2ccco2)cc1	tolC growth inh 98.6
O=C(CSc1ncnc2c1oc1ccccc12)Nc1ccccc1C(F)(F)F	none
O=[N+]([O-])c1cccc(C(=Nc2ccc(Cl)cc2)NO)c1	none (no result: tolC growth inh)
CCC(=O)c1ccc(OCC(O)CN2CCN(C(c3ccccc3)c3ccccc3)CC2)cc1 (stereo not drawn)	none (no result: tolC growth inh)
CCOC(=O)N1CCC(NC(=O)Cn2nc(Cc3ccncc3)c3ccccc3c2=O)CC1	none
CCn1c(N2CCN(C(=S)NCCc3ccccc3)CC2)nc2ccccc21	PostGolgi ctrl 31 (no result: tolC growth inh)
Cc1cccc(N2CCN(C(=O)c3cc4n(n3)C(C(F)(F)F)CC(c3ccco3)N4)CC2)c1C (stereo not drawn)	tolC growth inh 74
COCCOC(=O)c1c(C)oc2ccc(OC(=O)c3c(OC)cccc3OC)cc12	none
CN(CC(=O)N1CCN(c2ccc(F)cc2)CC1)S(=O)(=O)c1ccc(F)cc1	none
Cc1nc2ccc(NC(=O)N3CCSCC3)cc2s1	PostGolgi ctrl 31
COc1ccc(NC(=O)CN(C)C(=O)c2ccc(C)s2)cc1	none (no result: tolC growth inh)
Cc1ccc([N+](=O)[O-])cc1N/C=C1\CCc2ccccc2C1=O	none (no result: tolC growth inh)
COc1ccc(-c2n[nH]c(=S)n2CC(C)C)cc1	PLAP activator 2.5 (no result: tolC growth inh)
COc1cccc(CNC(=O)c2cc3oc4ccccc4c3n2C)c1OC	none
COC(=O)c1ccc(-c2ccco2)n1Cc1cccc(C)c1	none (no result: tolC growth inh)
Cc1ccccc1NS(=O)(=O)c1ccc(F)cc1	none
C=CCn1c(SC(C)C(=O)NCCC2=CCCCC2)nc2ccccc2c1=O (stereo not drawn)	PostGolgi ctrl 32 (no result: tolC growth inh)
CCCCOc1[nH]c2nc(-c3ccco3)n(Cc3ccco3)c(=N)c2c1C#N	tolC growth inh 77.8
CCC(=O)Nc1nnc(-c2ccco2)o1	none
COC(=O)c1ccc(NC(=O)Nc2ccc(F)c(Cl)c2)cc1	PostGolgi ctrl 35.4 (no result: tolC growth inh)
Cc1ccc(S(=O)(=O)N(CC(=O)N2CCC(C)CC2)c2cccc(C)c2)cc1	PLAP activator 2.2 (no result: tolC growth inh)
Nc1cc(C2CCCC2)nn1-c1ccccc1	none
CC1CN(c2nc(-c3ccccc3)nc3ccccc23)CC(C)O1 (stereo not drawn)	PostGolgi ctrl 41
COc1cc(CCC(=O)N2CCN(S(=O)(=O)c3ccc(C)c(C)c3)CC2)cc(OC)c1OC	none
O=C(CCc1nc(-c2cccs2)no1)NCc1ccc(F)cc1Cl	none (no result: tolC growth inh)
Cc1cc(NC(=O)c2oc3ccccc3c2C)ccc1-n1cnnn1	PostGolgi ctrl 34.3
